E-sel inducer – E-selectin induction on HUVECs; P16581; HUVEC E-selectin immunofluorescence imaging; normalized: neutral wells 0, TNF-alpha wells 100; activation, % at 7.58 µM; 260,000 compounds, 0.37% hits; AID 686992;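 active = mean E-selectin-positive cell signal at least 10% of the positive control, reached in at least 60% of replicates, without over 20% cell loss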
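Read-out: % PE-positive cells | Test system: HUVEC | Doses: One compound dose added by pin transfer | Buffer or medium: EGM-2 over gelatin coat | Signal: Immunofluorescence imaging | Benchmarks: TNF-alpha, DMSO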
FGF22 binding – FGF22 (human) thermal shift binding. activity (Tm shift, normalised), % at 9.99 µM. recombinant FGF22 thermal shift, SYPRO orange fluorescence; percent of sucrose octasulfate shift, DMSO zero. AID 651658. 340,000 compounds, 1.5% hits;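 active = mean Tm shift, scaled 0 neutral to 100 positive control, at about 1.3% or above, every replicate too, limit read from the data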
F508del corr – CFTR F508del correction in bronchial cells; CFBE cells, YFP halide quenching; stimulated with forskolin plus potentiator P3; % fluorescence drop versus neutral controls; activity (quench increase), % at 7.58 µM; 350,000 compounds, 0.36% hits; AID 720511;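 active = mean added fluorescence quench of at least 8% versus neutral control, with both replicates also reaching 8%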;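 also: cells transiently co-express mutant CFTR-F508del with the halide-sensitive YFP; corrector assay measuring rescue of mutant channel to the surface after 24 h compound exposure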
ERAP1 inh – inhibitors of human ERAP1 aminopeptidase | recombinant ERAP1, Leu-AMC fluorescence, 60 min | inhibition, % at 10.7 µM | 340,000 compounds, 0.15% hits;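 active = mean replicate inhibition of at least 30%, or all replicates individually reaching that 30% level; inactive = mean below 30% and not every replicate reaching it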;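 also: 0% = neutral control wells and 100% = L-leucinethiol positive control wells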
Target sequence (Q9NZ08 whole entry, looked up): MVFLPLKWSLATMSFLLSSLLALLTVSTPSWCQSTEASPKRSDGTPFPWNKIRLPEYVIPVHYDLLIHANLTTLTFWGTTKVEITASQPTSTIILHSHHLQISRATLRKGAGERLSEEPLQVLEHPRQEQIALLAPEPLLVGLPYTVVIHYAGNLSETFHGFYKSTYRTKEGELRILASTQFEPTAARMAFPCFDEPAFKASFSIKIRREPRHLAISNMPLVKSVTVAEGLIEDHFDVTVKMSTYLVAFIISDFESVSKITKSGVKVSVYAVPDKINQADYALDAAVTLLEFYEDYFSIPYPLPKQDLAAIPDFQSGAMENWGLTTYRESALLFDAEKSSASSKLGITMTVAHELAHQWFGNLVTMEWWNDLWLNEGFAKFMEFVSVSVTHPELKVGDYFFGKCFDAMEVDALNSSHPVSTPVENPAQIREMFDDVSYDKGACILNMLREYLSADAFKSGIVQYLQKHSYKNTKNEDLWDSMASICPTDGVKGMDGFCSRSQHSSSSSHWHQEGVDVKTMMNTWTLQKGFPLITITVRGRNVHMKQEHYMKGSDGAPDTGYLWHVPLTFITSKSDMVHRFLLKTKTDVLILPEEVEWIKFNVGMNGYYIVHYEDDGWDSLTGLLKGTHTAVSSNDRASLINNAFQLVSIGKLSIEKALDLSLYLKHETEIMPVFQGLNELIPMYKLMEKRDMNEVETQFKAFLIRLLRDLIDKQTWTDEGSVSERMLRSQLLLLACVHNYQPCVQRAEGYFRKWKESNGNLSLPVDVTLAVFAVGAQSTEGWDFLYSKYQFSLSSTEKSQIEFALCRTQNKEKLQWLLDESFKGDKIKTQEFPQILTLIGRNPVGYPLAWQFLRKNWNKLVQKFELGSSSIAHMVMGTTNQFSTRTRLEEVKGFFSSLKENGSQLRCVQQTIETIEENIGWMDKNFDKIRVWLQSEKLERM
DENV2 CPE – protects cells from dengue virus 2 cytopathic effect | DENV2-infected cells, cytopathic effect rescue, plate reader | CPE inhibition, % at 9.99 µM | 350,000 compounds, 1.7% hits; in the data active = CPE inhibition above about 20%, passing the limit was not always enough; tested in BHK-21 cells;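 also: 0% = median of neutral control wells and 100% = median of positive control wells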
* hit, by the source's call. The list is not random: actives were taken first. Their share in the collection is about 3.7%.

`COc1cccc(S(=O)(=O)N[C@H]2C=C[C@@H](CC(=O)NCc3ccc(F)cc3)O[C@H]2CO)c1` gave E-sel inducer 1, FGF22 binding -1, F508del corr 0, ERAP1 inh -4 and DENV2 CPE 1.
For CC(=O)N1[C@@H]2c3cccc(=O)n3C[C@@H]2[C@@H](CO)[C@@H]1C(=O)NCc1ccc(F)cc1 the results were E-sel inducer -2, FGF22 binding 0, F508del corr 0, ERAP1 inh -1 and DENV2 CPE inconclusive.
`COCC(=O)Nc1ccc2c(c1)C(=O)N(C)C[C@H](OC)[C@H](C)CN(C(=O)CC1CC1)[C@H](C)CO2` gave E-sel inducer 0, FGF22 binding 0, F508del corr 0, ERAP1 inh -2 and DENV2 CPE 42*.
CC(C)NC(=O)N(C)C[C@H]1Oc2cc(-c3ccncc3)ccc2S(=O)(=O)N([C@@H](C)CO)C[C@@H]1C was read as E-sel inducer 0, FGF22 binding 0, F508del corr 2, ERAP1 inh -1 and DENV2 CPE -1.
For CN1C(=O)c2cc(NS(C)(=O)=O)ccc2OC[C@H]2O[C@H](CC(=O)O)CC[C@H]21 the results were E-sel inducer 0, FGF22 binding 0, F508del corr -1, ERAP1 inh -5 and DENV2 CPE 10.
`C/C=C/c1cnc2c(c1)C(=O)N([C@@H](C)CO)C[C@@H](C)[C@@H](CN(C)C(=O)C1CCCCC1)O2` gave E-sel inducer 0, FGF22 binding 0, F508del corr 2, ERAP1 inh -1 and DENV2 CPE 8.
Screening COc1ccccc1N1CCN(/N=C/c2cccc(OC)c2O)CC1 returned FGF22 binding 0, F508del corr -4, ERAP1 inh 4 and DENV2 CPE -3.
`O=C(C1CC1)N1CC[C@H]2[C@H](CO)Nc3ccc(-c4cccc(F)c4)cc3[C@H]21` gave E-sel inducer 0, FGF22 binding 0, F508del corr 0, ERAP1 inh 1 and DENV2 CPE 32*.
Screening C[C@@H]1CN([C@@H](C)CO)C(=O)c2cc(NS(=O)(=O)c3cccs3)ccc2O[C@@H](C)CCCCO[C@H]1CN(C)S(=O)(=O)c1cn(C)cn1 returned E-sel inducer 0, FGF22 binding 0, F508del corr 1, ERAP1 inh 2 and DENV2 CPE 31*.
CCN(CC)CCCNC(=S)N1CCN(c2nc3ccccc3n2CC)CC1 was read as E-sel inducer 0, FGF22 binding 0, F508del corr 1, ERAP1 inh -3 and DENV2 CPE 41*.
Screening O=C(C[C@@H]1C[C@H]2c3cc(NC(=O)C4CCC4)ccc3O[C@H]2[C@H](CO)O1)NCc1ccc(-c2ccccc2)cc1 returned E-sel inducer -1, FGF22 binding 0, F508del corr 2, ERAP1 inh 0 and DENV2 CPE 17.
O=C1[C@H]2[C@@H](/C=C/c3ccccc3)N3C(=O)CN(CCO)C(=O)[C@@]3(Cc3ccccc3)[C@H]2C(=O)N1c1ccccc1 was read as E-sel inducer 0, FGF22 binding 0, F508del corr 1 and DENV2 CPE 56*.
`C[C@H](CO)N1C[C@H](C)[C@@H](CN(C)C(=O)Nc2cccc3ccccc23)Oc2ccc(NC(=O)Nc3ccc4c(c3)OCO4)cc2CC1=O` gave E-sel inducer 0, FGF22 binding 0, F508del corr 4, ERAP1 inh 0 and DENV2 CPE 9.
`CCN(C(=O)COC(=O)c1cc2c(s1)CCCCC2)C1CCS(=O)(=O)C1` (stereo not drawn) gave E-sel inducer 0, FGF22 binding 0, F508del corr -1, ERAP1 inh -1 and DENV2 CPE 60*.
`CN1[C@@H]2Cn3c(ccc(-c4ccncc4)c3=O)[C@H]1[C@@H](C(=O)N1CCC(Cc3ccccc3)CC1)[C@@H]2CO` gave E-sel inducer 0, FGF22 binding 0, ERAP1 inh -2 and DENV2 CPE -6.
Screening Cc1noc(C)c1NC(=O)NCC[C@H]1CC[C@H](NC(=O)Cc2cccnc2)[C@@H](CO)O1 returned E-sel inducer -1, FGF22 binding 0, F508del corr 1, ERAP1 inh 0 and DENV2 CPE 3.
For CC1C2CCC(C2)C1OC(=O)c1ccccc1C(=O)O (stereo not drawn) the results were E-sel inducer 0, FGF22 binding 44*, F508del corr 9.4*, ERAP1 inh -2 and DENV2 CPE -8.
Screening CC(C)NC(=O)Nc1cccc2c1O[C@@H](CN(C)Cc1ccccc1)[C@@H](C)CN([C@@H](C)CO)C2=O returned E-sel inducer 0, FGF22 binding 0, F508del corr 0, ERAP1 inh -3 and DENV2 CPE 1.
For C[C@H](CO)N1C[C@H](C)[C@H](CN(C)C(=O)c2cccnc2)Oc2cc(C#CC3(O)CCCC3)ccc2S1(=O)=O the results were FGF22 binding 0, F508del corr -5, ERAP1 inh 1 and DENV2 CPE -1.
For Cc1cc2occ(CC(=O)NC3CCCc4ccccc43)c2cc1C (stereo not drawn) the results were FGF22 binding 43*, F508del corr -4, ERAP1 inh 0 and DENV2 CPE 18.
CCC[C@H]1CC(=O)C=C(c2ccc(OC)cc2)ON1C(=O)OC(C)(C)C was read as E-sel inducer 0, FGF22 binding 0, F508del corr -1, ERAP1 inh 2 and DENV2 CPE 57*.
Screening COc1ccc(CN(C)C[C@@H]2OCCCC[C@H](C)Oc3ccc(NS(=O)(=O)c4ccccc4)cc3C(=O)N([C@H](C)CO)C[C@H]2C)cc1 returned E-sel inducer 2, FGF22 binding 0, F508del corr 2, ERAP1 inh -1 and DENV2 CPE 32*.
Screening O=C1NC[C@H](CCCCN2C[C@H](Cc3ccccc3)N(CCC3CCCCC3)C(=O)C2=O)N(CCc2ccccc2)C1=O returned FGF22 binding 8.8*, F508del corr -3, ERAP1 inh 0 and DENV2 CPE 1.
For NNC(=O)c1sc(-c2ccccc2)cc1N the results were FGF22 binding 44*, F508del corr -2, ERAP1 inh 4 and DENV2 CPE 10.
Screening CCCNC(=O)N1CC2(C1)CN(C(=O)CC)[C@@H](CO)c1[nH]c3cc(OC)ccc3c12 returned E-sel inducer 0, FGF22 binding 0, F508del corr 0 and DENV2 CPE -4.
`C[C@@H]1CCCCO[C@H](CN(C)C(=O)NC2CCCCC2)[C@@H](C)CN([C@H](C)CO)C(=O)c2cc(NC(=O)NC3CCCCC3)ccc2O1` gave E-sel inducer 0, FGF22 binding 0, F508del corr 1, ERAP1 inh 4 and DENV2 CPE 78*.
`C[C@@H]1CN([C@H](C)CO)C(=O)c2cc(NC(=O)c3ccccc3)ccc2O[C@@H](C)CCCCO[C@@H]1CN(C)Cc1ccc(C(=O)O)cc1` gave E-sel inducer 0, FGF22 binding 0, F508del corr 0, ERAP1 inh 6 and DENV2 CPE 115*.
For N/C(Cc1nc(-c2ccc(Br)cc2)cs1)=N\O the results were E-sel inducer 8, FGF22 binding 43*, F508del corr -2, ERAP1 inh 1 and DENV2 CPE -2.
`Cc1noc(C)c1S(=O)(=O)N(C)C[C@H]1Oc2ccc(NC(=O)CCCCCC(=O)Nc3ccccc3N)cc2CC(=O)N([C@H](C)CO)C[C@@H]1C` gave E-sel inducer 0, FGF22 binding 0, F508del corr 1, ERAP1 inh 1 and DENV2 CPE 18.
